Results: PMC2741613 (Journal of the American Chemical Society, 2009)
Read-outs that look alike come from different tables or passages of the source. Non-standard residues stand in square brackets, D forms with d. Residues, ends and D or L forms follow the SMILES beside them. F2Pmp = N[CH](Cc1ccc(C(F)(F)P(=O)(O)O)cc1)C(=O)O

Tests used:
TC-PTP = target: T1, TC-PTP (Homo sapiens, UniProt P17706); test: TC-PTP-catalyzed pNPP hydrolysis inhibition; format: biochemical; settings: for IC50: pNPP 2 mM, pH 7.0, 25 °C; for fold enhancement relative to parent compound 5: IC50/affinity for TC-PTP versus compound 5
T1 sequence (P17706 1-415): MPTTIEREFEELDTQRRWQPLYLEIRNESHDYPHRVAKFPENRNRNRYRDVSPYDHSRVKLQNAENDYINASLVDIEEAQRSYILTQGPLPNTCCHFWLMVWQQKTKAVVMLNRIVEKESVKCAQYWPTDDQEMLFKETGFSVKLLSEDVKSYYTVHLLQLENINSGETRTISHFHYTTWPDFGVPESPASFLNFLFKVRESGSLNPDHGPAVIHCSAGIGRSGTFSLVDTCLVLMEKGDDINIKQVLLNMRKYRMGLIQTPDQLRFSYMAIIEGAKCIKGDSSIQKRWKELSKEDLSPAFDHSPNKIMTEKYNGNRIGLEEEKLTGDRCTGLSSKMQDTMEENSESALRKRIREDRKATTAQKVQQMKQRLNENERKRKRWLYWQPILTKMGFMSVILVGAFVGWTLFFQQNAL
How it was run: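 IC50: enzyme added last (10 nM or 0.4 nM final) to 2 mM pNPP (Km) plus varied test compound, 30 min at room temperature, NaOH quench, A405. Reversibility: enzyme preincubated with test compound 30 min before pNPP. Mode/Ki: 0.4 nM enzyme, varied pNPP and inhibitor, kinetic fit.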

[1] = tested on: tyrosine phosphorylation of EGFR in PTP1B−/− mouse embryo fibroblast cells; test: EGF-stimulated EGFR phosphorylation in cells; format: cell-based; settings: 200 nM
How it was run: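 PTP1B−/− mouse embryo fibroblasts were given test compound for 2 hr, then EGF 2 ng/mL for 10 min. Lysis in HEPES pH 7.4 buffer with pervanadate, fluoride and protease inhibitors, cleared at 15,000 rpm for 10 min, protein by BCA. EGFR immunoprecipitated from 1 mg lysate (4 °C, 2 h; protein A/G 2 h). SDS-PAGE, anti-pTyr immunoblot, ECL detection.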

IC50 (TC-PTP; read-out: IC50 for TC-PTP) [nM]	IC50 (TC-PTP; read-out: IC50 for the TC-PTP-catalyzed reaction) [nM]	SMILES	effect on EGFR phosphorylation [1]	fold enhancement relative to parent compound 5 (TC-PTP) [fold]
> 1000	–	CCc1ccc(C(=O)NCCCCC(NC(=O)C(Cc2ccccc2)NC(=O)C(Cc2ccccc2)NC(=O)COC2CC(C)CCC2C(C)C)C(N)=O)cc1 (stereo not shown) [Compound 9]	no effect	–
20000	–	O=C(N[C@@H](Cc1ccc(C(F)(F)P(=O)(O)O)cc1)C(=O)O)OCC1c2ccccc2-c2ccccc21 [Fmoc-F2Pmp-OH, reference compound]	–	–
2000	–	CC(=O)NCCCCC(NC(=O)C(Cc1ccc(C(F)(F)P(=O)(O)O)cc1)NC(C)=O)C(N)=O (stereo not shown) [Compound 5] (Ac-[F2Pmp]-Lys(Ac)-NH2; configuration not given here)	–	–
–	–	CCc1ccc(C(=O)NCCCCC(NC(=O)C(Cc2ccc(C(F)(F)P(=O)(O)O)cc2)NC(=O)C(Cc2ccccc2)NC(C)=O)C(N)=O)cc1 (stereo not shown) [Compound 7]	–	77
–	160 ± 20	CCc1ccc(C(=O)NCCCCC(NC(=O)C(Cc2ccc(C(F)(F)P(=O)(O)O)cc2)NC(C)=O)C(N)=O)cc1 (stereo not shown) [Compound 6]	–	12.5
